Experimental findings from ChEMBL document CHEMBL4004857, “Synthesis and biological evaluation of novel pyrazolic chalcone derivatives as novel hepatocellular carcinoma therapeutics” (Eur J Med Chem, 2017) are described below.

For assay [1], the system named is Huh-7. The assay is described as follows: Cytotoxicity against human HuH7 cells assessed as growth inhibition after 72 hrs by SRB assay. Conditions: Huh-7, 72 h. The assay is classed as functional, cell-based. An outline of the steps: (§1)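 Cells seeded at 2000–3000 per well and grown 24 h at 37C, then treated in triplicate with compounds dissolved in DMSO over a 40–0.3 range for 72 h. Cells were fixed with 10% TCA for 1 h, stained with 0.4% SRB in 1% acetic acid, washed with 1% acetic acid and air-dried. Bound dye was solubilized in 10 mM Tris base and read at 515 nm. % inhibition and IC50 were calculated against DMSO-only controls.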
For orientation: The SRB assay estimates cell density from bound dye.

The test system of assay [2] is MCF7. Description: Cytotoxicity against human MCF7 cells assessed as growth inhibition after 72 hrs by SRB assay. The class given is functional, cell-based. Conditions: MCF7, 72 h. In short, it runs like this: as §1
Assay [3] has as its system HCT-116. Description: Cytotoxicity against human HCT116 cells assessed as growth inhibition after 72 hrs by SRB assay. The assay is classed as functional, cell-based. Conditions: HCT-116, 72 h. In short, it runs like this: as §1
Assay [4] is filed under the species Homo sapiens. Description: Inhibition of tubulin polymerization (unknown origin).

The source made the active and inactive calls. No cut-off for these calls is given here.

In general, IC50 refers to the midpoint of a concentration-inhibition curve. `COc1ccc(C(=O)/C=C/c2cn(-c3ccccc3)nc2-c2ccncc2)cc1OC`: the IC50 in assay [1] is 2 µM; in assay [2] it was 4.3 µM; in assay [3], 1.2 µM. For the same molecule, in assay [4], the inhibition result is “inactive”.
The like results for `COc1cc(OC)c(C(=O)/C=C/c2cn(-c3ccccc3)nc2-c2ccc3c(c2)OCO3)c(OC)c1` were, in that order, 6.7 µM, 11.5 µM, 10.8 µM and “inactive”.
The like results for `O=C(/C=C/c1cn(-c2ccccc2)nc1-c1cccnc1)c1ccccc1` were, in that order, 2.3 µM, 4.1 µM, 2 µM and “inactive”.
As to `O=C(/C=C/c1cn(-c2ccccc2)nc1-c1ccc2c(c1)OCO2)c1cc[nH]c1`, the half-inhibitory concentration (IC50) in assay [1] was 9.2 µM; in assay [2], 9.9 µM; in assay [3], 20.3 µM. In addition, the inhibition result in assay [4] is “inactive”.
As for `COc1cc(OC)c(C(=O)/C=C/c2cn(-c3ccccc3)nc2-c2ccsc2)c(OC)c1`, the IC50 in assay [1] came to 6.1 µM; in assay [2], 2.7 µM; in assay [3] it was 5.2 µM. The inhibition entry in assay [4] was “inactive”.
With `O=C(/C=C/c1cn(-c2ccccc2)nc1-c1ccncc1)c1cc[nH]c1`, the half-maximal inhibitory concentration (IC50) in assay [1] was 28.8 µM; in assay [2], 13.6 µM; in assay [3], 15.7 µM. Also, the inhibition result in assay [4] was “inactive”.
Take `COc1ccc(C(=O)/C=C/c2cn(-c3ccccc3)nc2-c2ccc3c(c2)OCO3)cc1OC`: the IC50 in assay [1] is 15.4 µM; in assay [2] it was 11.7 µM; in assay [3] it was 11.4 µM. For the same molecule, the inhibition entry in assay [4] is “inactive”.
The like results for `O=C(/C=C/c1cn(-c2ccccc2)nc1-c1ccsc1)c1ccccc1` were, in that order, 4.7 µM, 1.9 µM, 5.1 µM and “inactive”.
The like results for `COc1cc(C(=O)/C=C/c2cn(-c3ccccc3)nc2-c2ccncc2)cc(OC)c1OC` were, in that order, 3.5 µM, 3.5 µM, 0.3 µM and “inactive”.
With `O=C(/C=C/c1cn(-c2ccccc2)nc1-c1cccnc1)c1c[nH]c2ccccc12`, the 50% inhibitory concentration (IC50) turned out to be 3.2 µM in assay [1], 2.6 µM in assay [2] and 6.4 µM in assay [3]. In assay [4], the inhibition result was “inactive”.
In the same order, the values of `O=C(/C=C/c1cn(-c2ccccc2)nc1-c1ccsc1)c1ccc2c(c1)OCO2` are 22.6 µM, 5.3 µM, 12.2 µM and “inactive”.
As to `COc1ccc(OC)c(C(=O)/C=C/c2cn(-c3ccccc3)nc2-c2ccsc2)c1`, the half-maximal inhibitory concentration (IC50) was found to be 2.1 µM in assay [1], 0.4 µM in assay [2] and 3.4 µM in assay [3]. Also, the inhibition result in assay [4] was “inactive”.
For `O=C(/C=C/c1cn(-c2ccccc2)nc1-c1ccc2c(c1)OCO2)c1ccccc1`, the half-inhibitory concentration (IC50) worked out at 10.5 µM in assay [1], 11.1 µM in assay [2] and 1.16 µM in assay [3]. For the same molecule, the inhibition entry in assay [4] is “inactive”.
In the same order, the values of `COc1ccc(OC)c(C(=O)/C=C/c2cn(-c3ccccc3)nc2-c2ccc3c(c2)OCO3)c1` are 6.1 µM, 5.8 µM, 1.3 µM and “inactive”.
With `COc1ccc(C(=O)/C=C/c2cn(-c3ccccc3)nc2-c2ccncc2)c(OC)c1`, the IC50 in assay [1] amounted to 4.4 µM; in assay [2], 8.8 µM; in assay [3], 4.4 µM. The inhibition result in assay [4] was “inactive”.
Turning to `COc1ccc(C(=O)/C=C/c2cn(-c3ccccc3)nc2-c2ccc3c(c2)OCO3)c(OC)c1`, the values for the 50% inhibitory concentration (IC50) in assay [1], in assay [2] and in assay [3] were 19 µM, 14.5 µM and 8.6 µM, respectively. In addition, the inhibition result in assay [4] was “inactive”.
Consider `COc1ccc(C(=O)/C=C/c2cn(-c3ccccc3)nc2-c2ccsc2)c(OC)c1`, for which the concentration for half-maximal inhibition (IC50) in assay [1] stood at 3 µM; in assay [2], 9 µM; in assay [3], 2.2 µM. Further, the inhibition result in assay [4] was “inactive”.
Take `O=C(/C=C/c1cn(-c2ccccc2)nc1-c1cccnc1)c1ccccn1`: the concentration for half-maximal inhibition (IC50) stood at 6.4 µM in assay [1], 4.2 µM in assay [2] and 2.1 µM in assay [3]. In assay [4], the inhibition result was “inactive”.
The like results for `COc1ccc(C(=O)/C=C/c2cn(-c3ccccc3)nc2-c2cccnc2)c(OC)c1OC` were, in that order, 2.3 µM, 1.4 µM, 1.1 µM and “inactive”.
Turning to `COc1ccc(C(=O)/C=C/c2cn(-c3ccccc3)nc2-c2ccncc2)c(OC)c1OC`, the IC50 in assay [1] was 3.7 µM; in assay [2], 3.3 µM; in assay [3], 1.3 µM. For the same molecule, in assay [4], the inhibition entry is “inactive”.
As for `COc1ccc(C(=O)/C=C/c2cn(-c3ccccc3)nc2-c2cccnc2)cc1OC`, the values for the IC50 in assay [1], in assay [2] and in assay [3] were 3.1 µM, 1.7 µM and 4.3 µM, respectively. The inhibition result in assay [4] is “inactive”.
On to `O=C(/C=C/c1cn(-c2ccccc2)nc1-c1cccnc1)c1cc[nH]c1`, for which the 50% inhibitory concentration (IC50) stood at 3.3 µM in assay [1], 6.9 µM in assay [2] and 7.4 µM in assay [3]. In assay [4], the inhibition result is “inactive”.
The like results for `COc1cc(C(=O)/C=C/c2cn(-c3ccccc3)nc2-c2ccsc2)cc(OC)c1OC` were, in that order, 3.6 µM, 4.9 µM, 3.2 µM and “inactive”.
In the same order, the values of `O=C(/C=C/c1cn(-c2ccccc2)nc1-c1ccc2c(c1)OCO2)c1ccsc1` are 3.2 µM, 4.9 µM, 8.9 µM and “inactive”.
The like results for `COc1ccc(C(=O)/C=C/c2cn(-c3ccccc3)nc2-c2ccsc2)cc1OC` were, in that order, 2.9 µM, 2.8 µM, 1.6 µM and “inactive”.
With `O=C(/C=C/c1cn(-c2ccccc2)nc1-c1ccc2c(c1)OCO2)c1cccnc1`, the half-inhibitory concentration (IC50) in assay [1] is 3.4 µM; in assay [2], 2.2 µM; in assay [3], 3.8 µM. Also, the inhibition result in assay [4] is “inactive”.
Turning to `O=C(/C=C/c1cn(-c2ccccc2)nc1-c1ccncc1)c1ccccc1`, the concentration for half-maximal inhibition (IC50) is 1.8 µM in assay [1], 3.4 µM in assay [2] and 3.1 µM in assay [3]. For the same molecule, the inhibition result in assay [4] is “inactive”.
As to `COc1ccc(C(=O)/C=C/c2cn(-c3ccccc3)nc2-c2ccsc2)c(OC)c1OC`, the half-inhibitory concentration (IC50) in assay [1] stood at 4.2 µM; in assay [2], 7.4 µM; in assay [3] it was 5.8 µM. In addition, the inhibition result in assay [4] is “inactive”.
The like results for `COc1cc(C(=O)/C=C/c2cn(-c3ccccc3)nc2-c2cccnc2)cc(OC)c1OC` were, in that order, 1.9 µM, 14.5 µM, 8.6 µM and “inactive”.
Consider `O=C(/C=C/c1cn(-c2ccccc2)nc1-c1ccc2c(c1)OCO2)c1ccc2c(c1)OCO2`, for which the figures for the IC50 in assay [1], in assay [2] and in assay [3] were 9.9 µM, 17.5 µM and 27.2 µM, respectively. Further, in assay [4], the inhibition result is “inactive”.
In the same order, the values of `COc1ccc(C(=O)/C=C/c2cn(-c3ccccc3)nc2-c2ccc3c(c2)OCO3)c(OC)c1OC` are 10.8 µM, 7.4 µM, 3.2 µM and “inactive”.
In the same order, the values of `O=C(/C=C/c1cn(-c2ccccc2)nc1-c1ccncc1)c1ccc2c(c1)OCO2` are 0.4 µM, 0.8 µM, 5.3 µM and “inactive”.
Regarding `O=c1[nH]cc(F)c(=O)[nH]1` [FLUOROURACIL], the half-inhibitory concentration (IC50) in assay [1] was found to be 21 µM; in assay [2], 1.4 µM; in assay [3], 18.4 µM.
As for `O=C(/C=C/c1cn(-c2ccccc2)nc1-c1cccnc1)c1ccsc1`, the results for the half-inhibitory concentration (IC50) in assay [1], in assay [2] and in assay [3] were 1.7 µM, 0.5 µM and 1.3 µM, respectively. Besides, in assay [4], the inhibition entry was “inactive”.
On to `COc1cc(C(=O)/C=C/c2cn(-c3ccccc3)nc2-c2ccc3c(c2)OCO3)cc(OC)c1OC`, for which the figures for the IC50 in assay [1], in assay [2] and in assay [3] were 11.7 µM, 10.9 µM and 8.3 µM, respectively. For the same molecule, in assay [4], the inhibition result was “inactive”.
In the case of `Nc1nc(Cl)nc2c1ncn2[C@H]1C[C@H](O)[C@@H](CO)O1` [CLADRIBINE], the IC50 in assay [1] was 1.8 µM; in assay [2], 2 µM; in assay [3] it was 0.3 µM.
For `COc1ccc(C(=O)/C=C/c2cn(-c3ccccc3)nc2-c2cccnc2)c(OC)c1`, the half-maximal inhibitory concentration (IC50) stood at 2.4 µM in assay [1], 2.3 µM in assay [2] and 1.3 µM in assay [3]. Moreover, the inhibition result in assay [4] was “inactive”.
Turning to `O=C(/C=C/c1cn(-c2ccccc2)nc1-c1ccc2c(c1)OCO2)c1ccccn1`, the half-maximal inhibitory concentration (IC50) in assay [1] was determined as 3.4 µM; in assay [2], 4.1 µM; in assay [3], 6.7 µM. Besides, in assay [4], the inhibition entry was “inactive”.
The like results for `O=C(/C=C/c1cn(-c2ccccc2)nc1-c1cccnc1)c1ccc2c(c1)OCO2` were, in that order, 6.7 µM, 5.6 µM, 1.8 µM and “inactive”.
The like results for `O=C(/C=C/c1cn(-c2ccccc2)nc1-c1ccncc1)c1ccsc1` were, in that order, 2.2 µM, 1.5 µM, 1.1 µM and “inactive”.
